Consider three compounds from ChEMBL document CHEMBL1208725, “Prostaglandin phospholipid conjugates with unusual biophysical and cytotoxic properties” (Bioorg Med Chem Lett, 2010).

In data set [1] the test system is HT-29. Kind of data set: Cytotoxicity against human HT-29 cells after 24 hrs by MTT assay. Conditions: HT-29, 24 h. The data set is classed as functional, cell-based. An outline of the steps: (§1)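 Colon cancer cells were incubated with the substances for 24 h. Viability was then read by MTT assay 48 h after incubation. IC₅₀ values are mean SD, n ≥ 3.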
Data set [2] concerns COLO 205. Kind of data set: Cytotoxicity against human COLO205 cells after 24 hrs by MTT assay. The data set is classed as functional, cell-based. Conditions: COLO 205, 24 h. An outline of the steps:
as §1
A general note: Tetrazolium dyes change colour on reduction, which living cells bring about.

Data set [3] in a line: Chemical stability of the compound in presence of snake venom secretory phospholipase A2 after 24 hrs by MALDI-TOF MS analysis. The data set is classed as physicochemical. An outline of the steps: (§2)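 Formulated lipid suspensions (extruded through a 100 nm filter) were incubated with purified snake venom sPLA₂ (Agkistrodon piscivorus piscivorus and Naja mossambica mossambica) with stirring at 37 °C. Samples were taken at 2, 24 and 48 h for MALDI-TOF MS. The matrix was DHB and CF₃COONa in methanol with DPPG as internal standard. Hydrolysis was estimated as conversion of the conjugate.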

Data set [4] concerns HT-29. Put plainly: Cytotoxicity against human HT-29 cells after 24 hrs by MTT assay in presence of snake venom secretory phospholipase A2. To be noted: HT-29, 24 h. The data set is classed as functional, cell-based.
Data set [5] has as its system COLO 205. Kind of data set: Induction of apoptosis in human COLO205 cells at 20 uM. The data set is classed as functional, cell-based.
Data set [6] deals with COLO 205. Kind of data set: Induction of apoptosis in human COLO205 cells assessed as complete cell death at 100 uM. The data set is classed as functional, cell-based.
In data set [7] the test system is secretory phospholipase A2. Kind of data set: Chemical stability of the compound in presence of snake venom secretory phospholipase A2 after 48 hrs by MALDI-TOF MS analysis. To be noted: read-out: Stability. The format is physicochemical. An outline of the steps:
as §2

Active and inactive are the calls of the source. The calls are words filed in the database; no cut-off is given here.

Take `CCCCC/C=C/C=C1\C(=O)C=C[C@@H]1C/C=C/CCCC(=O)O`: the IC50 in the data set on HT-29 [1] is 1.6 µM; with COLO 205 [2], 4 µM.
`CCCCC/C=C/C=C1\C(=O)C=C[C@H]1C/C=C/CCCC(=O)O[C@H](COC(=O)CCCCCCCCCCCCCCCCC)COP(=O)([O-])OC[C@@H](O)CO.[Na+]`: the Stability entry in data set [3] is given as “Unstable”. For the same compound, the figures for the IC50 with HT-29 [1], in the data set with HT-29 [4] and in the data set on COLO 205 [2] were 32 µM, 6.4 µM and 17 µM, respectively. Further, the outcome in the data set with COLO 205 [5] and with COLO 205 [6] was Active.
For `CCCCC/C=C/C=C1\C(=O)C=C[C@H]1C/C=C/CCCC(=O)O[C@H](COCCCCCCCCCCCCCCCCCC)COP(=O)(O)OC[C@@H](O)CO`, the remaining at 48 h in data set [7] came out at 70%. Also, the IC50 with HT-29 [1] stood at 6 µM; in the data set with HT-29 [4] it was 2.2 µM; with COLO 205 [2], 9 µM. For the same compound, the outcome in the data set with COLO 205 [5] and in the data set on COLO 205 [6] was Active.

A word on the IC50: it is the concentration that inhibits the measured activity by half.
